Test results as given in ChEMBL document CHEMBL1921795, “Discovery, synthesis, and structure-activity relationship development of a series of N-4-(2,5-dioxopyrrolidin-1-yl)phenylpicolinamides (VU0400195, ML182): characterization of a novel positive allosteric modulator of the metabotropic glutamate receptor 4 (mGlu(4)) with oral efficacy in an …” (J Med Chem, 2011).

Columns and labels:
[1] = target: T1, Metabotropic glutamate receptor 4 (Homo sapiens, UniProt Q14833); experiment: Positive allosteric modulator activity at human mGlu4 receptor expressed in CHO cells expressing Gqi5 by calcium mobilization assay
[2] = target: T1, Metabotropic glutamate receptor 4; experiment: Positive allosteric modulation of human mGlu4 receptor expressed in CHO cells coexpressing Gqi5 assessed as potentiation of glutamate-induced calcium mobilization relative to (-)-PHCCC; format: functional, cell-based
How it was run: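 CHO cells stably expressing human mGlu4 with chimeric Gqi5, plated overnight, loaded 45 min at 37 °C with 1 µM Fluo-4 AM. Compound (10-point, 1:3 dilutions) was added about 2.5 min before an EC20 glutamate, then EC80 glutamate 2 min later. Ca2+ fluorescence read at 470/540 nm. Four-parameter logistic fit.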

[3] = target: Metabotropic glutamate receptor 4 (Rattus norvegicus, UniProt P31423); experiment: Positive allosteric modulator activity at rat mGlu4 receptor by thallium flux assay
[4] = target: Metabotropic glutamate receptor 4 (Rattus norvegicus) (UniProt P31423); experiment: Positive allosteric modulator activity at rat mGlu4 receptor by thallium flux assay at 30 uM relative to glutamate
[5] = target: Metabotropic glutamate receptor 4 (Rattus norvegicus) (UniProt P31423); experiment: Positive allosteric modulation of rat mGlu4 receptor assessed as potentiation of glutamate-induced thallium flux relative to (-)-PHCCC; set-up: concentration or dose not given beside the values

Sequence of Metabotropic glutamate receptor 4 (Rattus norvegicus) (P31423 whole entry): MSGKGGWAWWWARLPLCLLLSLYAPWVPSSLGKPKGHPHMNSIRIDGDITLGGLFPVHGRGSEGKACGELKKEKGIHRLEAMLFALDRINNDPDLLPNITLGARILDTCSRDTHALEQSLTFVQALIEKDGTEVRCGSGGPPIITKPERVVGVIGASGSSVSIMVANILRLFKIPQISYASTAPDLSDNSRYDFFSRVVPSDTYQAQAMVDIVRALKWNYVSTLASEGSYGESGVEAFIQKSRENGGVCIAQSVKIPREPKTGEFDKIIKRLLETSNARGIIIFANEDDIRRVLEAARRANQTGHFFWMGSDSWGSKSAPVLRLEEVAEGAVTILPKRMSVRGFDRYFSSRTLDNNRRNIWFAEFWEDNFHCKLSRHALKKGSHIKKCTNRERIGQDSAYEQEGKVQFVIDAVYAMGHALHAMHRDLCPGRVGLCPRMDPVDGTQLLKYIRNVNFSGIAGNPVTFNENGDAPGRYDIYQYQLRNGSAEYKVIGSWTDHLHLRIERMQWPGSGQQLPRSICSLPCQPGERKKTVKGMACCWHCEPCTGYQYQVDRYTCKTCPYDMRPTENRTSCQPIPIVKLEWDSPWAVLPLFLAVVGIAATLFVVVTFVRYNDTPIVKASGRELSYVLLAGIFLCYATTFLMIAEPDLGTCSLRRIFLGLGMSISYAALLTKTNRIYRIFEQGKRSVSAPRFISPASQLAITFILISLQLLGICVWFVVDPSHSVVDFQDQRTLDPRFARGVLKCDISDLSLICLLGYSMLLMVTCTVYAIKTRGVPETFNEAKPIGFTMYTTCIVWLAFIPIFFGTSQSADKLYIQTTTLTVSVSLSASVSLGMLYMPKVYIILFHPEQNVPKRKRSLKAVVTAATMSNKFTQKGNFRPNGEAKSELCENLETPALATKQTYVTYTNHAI
Sequence of Metabotropic glutamate receptor 4 (Rattus norvegicus, UniProt P31423) (P31423 whole entry): as above
T1 sequence (Q14833 whole entry): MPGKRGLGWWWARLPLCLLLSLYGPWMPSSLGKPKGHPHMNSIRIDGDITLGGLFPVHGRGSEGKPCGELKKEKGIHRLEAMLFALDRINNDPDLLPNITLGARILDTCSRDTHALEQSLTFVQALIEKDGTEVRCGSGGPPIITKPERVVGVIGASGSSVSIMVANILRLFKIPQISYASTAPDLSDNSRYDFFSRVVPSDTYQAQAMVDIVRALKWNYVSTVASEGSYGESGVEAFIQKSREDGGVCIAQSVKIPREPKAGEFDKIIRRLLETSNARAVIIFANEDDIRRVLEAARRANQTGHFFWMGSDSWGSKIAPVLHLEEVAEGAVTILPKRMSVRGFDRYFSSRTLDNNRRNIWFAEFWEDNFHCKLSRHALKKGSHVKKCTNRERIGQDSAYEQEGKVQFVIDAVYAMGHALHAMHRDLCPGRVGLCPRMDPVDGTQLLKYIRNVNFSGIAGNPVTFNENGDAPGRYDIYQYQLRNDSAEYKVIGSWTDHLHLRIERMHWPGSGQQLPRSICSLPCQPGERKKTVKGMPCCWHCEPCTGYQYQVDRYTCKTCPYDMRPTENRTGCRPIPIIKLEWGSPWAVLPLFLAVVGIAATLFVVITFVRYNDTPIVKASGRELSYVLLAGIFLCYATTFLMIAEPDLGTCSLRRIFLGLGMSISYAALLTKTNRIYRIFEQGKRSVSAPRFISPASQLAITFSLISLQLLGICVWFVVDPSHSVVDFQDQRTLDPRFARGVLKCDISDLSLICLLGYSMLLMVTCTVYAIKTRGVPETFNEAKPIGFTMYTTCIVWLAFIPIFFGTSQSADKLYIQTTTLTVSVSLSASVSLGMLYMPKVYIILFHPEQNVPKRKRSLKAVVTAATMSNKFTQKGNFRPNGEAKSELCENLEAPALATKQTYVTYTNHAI

## O=C(Nc1ccc(N2C(=O)[C@@H]3[C@H](C2=O)[C@@H]2CC[C@H]3O2)c(Cl)c1)c1ccccn1
[1]
  EC50: 1300 nM
[2]
  Activity: 90%

## O=C(Nc1ccc(N2S(=O)(=O)c3ccccc3S2(=O)=O)cc1)c1cncs1
[1]; cho
  EC50: Not Active
[2]
  Activity: 39.7%

## O=C(Nc1ccc(N2C(=O)c3cccc(Cl)c3C2=O)c(Cl)c1)c1ccccn1
[2]
  Activity: 130%
[3]
  EC50: 34.9 nM
[4]
  fold change (FC): 83
[5]
  Activity: 137%

## CC1(c2ccccc2)CC(=O)N(c2ccc(NC(=O)c3ccccn3)cc2Cl)C1=O (racemic)
[2]
  Activity: 124%
[4]
  fold change (FC): 16.7
[5]
  Activity: 131%

## O=C(Nc1ccc(N2C(=O)CCC2=O)c(Cl)c1)c1ccccn1
[1]
  EC50: 6200 nM
[2]
  Activity: 74%

## O=C(Nc1ccc(N2S(=O)(=O)c3ccccc3S2(=O)=O)cc1)c1cscn1
[1]
  EC50: 104 nM
[2]
  Activity: 123%
[3]
  EC50: 105 nM
[4]
  fold change (FC): 7.3
[5]
  Activity: 115%

## O=C(Nc1ccc(N2S(=O)(=O)c3ccccc3S2(=O)=O)cc1)C1CCCCC1
[1]
  EC50: 765 nM
[2]
  Activity: 48.3%

## O=S1(=O)c2ccccc2S(=O)(=O)N1c1ccc(NC2(c3ccccn3)CC2)cc1
[1]
  EC50: 6400 nM
[2]
  Activity: 62.7%

## O=C(Nc1ccc(N2C(=O)[C@@H]3[C@H](C2=O)[C@H]2C=C[C@@H]3CC2)c(Cl)c1)c1ccccn1
[2]
  Activity: 120%
[4]
  fold change (FC): 5.2
[5]
  Activity: 122%

## O=S1(=O)c2ccccc2S(=O)(=O)N1c1ccc(NCc2ccccn2)cc1
[1]
  EC50: 1800 nM
[2]
  Activity: 110%

## O=C(Nc1ccc(N2S(=O)(=O)c3ccccc3S2(=O)=O)cc1)c1ccccc1
[1]
  EC50: 402 nM
[2]
  Activity: 65%

## O=C(Nc1ccc(N2CCCS2(=O)=O)cc1)c1ccccn1
[1]; cho
  EC50: Not Active
[2]
  Activity: 25%

## O=C(Nc1ccc(N2C(=O)c3ccccc3C2=O)c(Cl)c1)c1ccccn1
[2]
  Activity: 104%
[3]
  EC50: 66.8 nM
[4]
  fold change (FC): 23.6
[5]
  Activity: 132%

## O=C(Nc1ccc(N2S(=O)(=O)c3ccccc3S2(=O)=O)cc1F)c1ccccn1
[1]
  EC50: 1100 nM
[2]
  Activity: 67.7%

## COc1cccc(C(=O)Nc2ccc(N3S(=O)(=O)c4ccccc4S3(=O)=O)cc2)n1
[1]; cho
  EC50: Not Active
[2]
  Activity: 22%

## O=C(Nc1ccc(N2S(=O)(=O)c3ccccc3S2(=O)=O)cc1)c1ccncc1
[1]; cho
  EC50: Not Active
[2]
  Activity: 22.3%

## O=C(Nc1ccc(N2S(=O)(=O)c3ccccc3S2(=O)=O)cc1)c1ccncn1
[1]
  EC50: 179 nM
[2]
  Activity: 100%
[3]
  EC50: 242 nM
[4]
  fold change (FC): 3.3
[5]
  Activity: 103%

## O=C(Nc1ccc(N2C(=O)[C@H]3CCCC[C@H]3C2=O)c(Cl)c1)c1ccccn1
[2]
  Activity: 107%
[3]
  EC50: 645 nM
[4]
  fold change (FC): 8.3
[5]
  Activity: 129%

## O=C(Nc1ccc(N2S(=O)(=O)c3ccccc3S2(=O)=O)cc1)c1ccco1
[1]
  EC50: 226 nM
[2]
  Activity: 110%

## CC1(C)[C@@H]2C(=O)N(c3ccc(NC(=O)c4ccccn4)cc3Cl)C(=O)[C@@H]21
[2]
  Activity: 100%
[4]
  fold change (FC): 5.5
[5]
  Activity: 105%

## O=C(Nc1ccc(N2S(=O)(=O)c3ccccc3S2(=O)=O)cc1)c1cccnc1
[1]; cho
  EC50: Not Active
[2]
  Activity: 27.7%

## O=C(Nc1ccccn1)c1ccc(N2S(=O)(=O)c3ccccc3S2(=O)=O)cc1
[1]; cho
  EC50: Not Active
[2]
  Activity: 30.7%

## O=C(Nc1ccc(N2S(=O)(=O)c3ccccc3S2(=O)=O)cc1)c1nccs1
[1]
  EC50: 353 nM
[2]
  Activity: 122%
[3]
  EC50: 201 nM
[4]
  fold change (FC): 4.7
[5]
  Activity: 127%

## O=C(Nc1ccc(N2S(=O)(=O)c3ccccc3S2(=O)=O)cc1)c1cccc(F)n1
[1]
  EC50: 1800 nM
[2]
  Activity: 76.7%

## CC1(C)CC(=O)N(c2ccc(NC(=O)c3ccccn3)cc2Cl)C1=O
[1]
  EC50: 1400 nM
[2]
  Activity: 82%
